Reference: ChEMBL document CHEMBL1152740, “Synthesis and pharmacological activities of some sesquiterpene quinones and hydroquinones” (Bioorg Med Chem, 2009)
In brackets after ≈: the same amount, converted by molar mass. Activity calls are given as the source filed them. No cut-off for these calls is given here.

Key:
L929 = test: Antiproliferative activity against mouse L929 cells; assay type: cell-based
How it was run: (§1)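 GI50 or CC50 values were read from mean dose-response curves, with 4 parallels per concentration.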

K562 = test: Antiproliferative activity against human K562 cells; assay type: functional; how it was run: as §1
HeLa = test: Cytotoxicity against human HeLa cells; assay type: functional; how it was run: as §1
Neutrophil = test: Inhibition of serum-opsonized zymosan-stimulated ROS production in bovine neutrophils by luminol-dependent chemiluminescence assay; assay type: functional, cell-based; details: Bos taurus
[1] = target: Dehydrogenase/reductase SDR family member 9 (Homo sapiens) (UniProt Q9BPW9); test: Inhibition of 3alpha-HSD
HepG2 = test: Growth inhibition of human HepG2 cells; assay type: functional; how it was run: as §1
[2] = Growth inhibition of human HM02 cells; assay type: functional; how it was run: as §1
MCF7 = test: Growth inhibition of human MCF7 cells; assay type: functional; how it was run: as §1
[3] = target: T1, Prostaglandin G/H synthase 2 (Homo sapiens, UniProt P35354)
T1 sequence (P35354 whole entry): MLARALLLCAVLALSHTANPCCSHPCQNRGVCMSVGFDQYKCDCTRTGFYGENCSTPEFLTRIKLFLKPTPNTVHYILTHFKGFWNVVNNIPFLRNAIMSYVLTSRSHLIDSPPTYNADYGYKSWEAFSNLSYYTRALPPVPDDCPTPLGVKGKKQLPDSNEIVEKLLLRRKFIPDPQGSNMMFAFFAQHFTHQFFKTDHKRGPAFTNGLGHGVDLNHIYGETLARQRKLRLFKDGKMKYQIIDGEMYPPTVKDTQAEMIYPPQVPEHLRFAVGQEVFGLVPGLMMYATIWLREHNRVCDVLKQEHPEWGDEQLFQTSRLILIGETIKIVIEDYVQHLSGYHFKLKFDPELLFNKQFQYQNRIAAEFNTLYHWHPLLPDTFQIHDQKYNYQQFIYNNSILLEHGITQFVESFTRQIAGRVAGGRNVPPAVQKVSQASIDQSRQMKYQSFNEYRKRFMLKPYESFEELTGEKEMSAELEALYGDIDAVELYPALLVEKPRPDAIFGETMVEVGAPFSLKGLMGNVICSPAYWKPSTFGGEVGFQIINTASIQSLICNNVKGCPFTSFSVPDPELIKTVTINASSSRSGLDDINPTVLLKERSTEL

Dehydrogenase/reductase SDR family member 9 (Homo sapiens), sequence (Q9BPW9 whole entry): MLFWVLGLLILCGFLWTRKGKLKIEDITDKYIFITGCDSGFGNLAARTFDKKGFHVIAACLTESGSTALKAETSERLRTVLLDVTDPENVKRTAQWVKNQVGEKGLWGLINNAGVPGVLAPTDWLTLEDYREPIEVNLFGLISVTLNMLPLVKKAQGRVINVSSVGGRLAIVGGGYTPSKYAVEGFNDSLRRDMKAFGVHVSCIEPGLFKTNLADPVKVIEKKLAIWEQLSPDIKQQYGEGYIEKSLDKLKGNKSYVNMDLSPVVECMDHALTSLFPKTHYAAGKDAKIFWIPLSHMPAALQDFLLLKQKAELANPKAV

Row | Structure (SMILES) | GI50 (K562) | Activity [1] | GI50 (HepG2) | GI50 (MCF7) | GI50 (L929) | CC50 (HeLa) | Activity (Neutrophil) | GI50 [2] | IC50 [3]
1 | C=C1CC[C@@H]2C(C)(C)CCC[C@@]2(C)[C@@H]1CC1=CC(=O)C=CC1=O | – | – | – | – | – | – | Active | – | –
2 | CC1=CC[C@@H]2C(C)(C)CCC[C@@]2(C)[C@@H]1Cc1cc(O)ccc1O | – | – | – | – | – | – | Active | – | –
3 | CC1=CC[C@H]2C(C)(C)CCC[C@]2(C)[C@H]1/C=C1\C=C2OCOC2=CC1=O (racemic) | 3.5 µM | Active | – | – | 6.2 µM | 7.4 µM | – | – | –
4 | COc1ccc(O)c(O)c1/C=C1\[C@@H](C)CC[C@H]2C(C)(C)CCC[C@]12C (racemic) [(+/-)-WIEDENDIOL B] | 35.8 µM | Active | – | – | 63.1 µM | 38.1 µM | – | – | 0.7 µM
5 | COc1ccc(O)c(O)c1C[C@@]1(C)C2=C(CC[C@@H]1C)C(C)(C)CCC2 (racemic) [SESQUITERPENE HYDROQUINONE] | 25.6 µM | – | – | – | 59.9 µM | 41.3 µM | – | – | –
6 | COc1cccc2c1C(=O)c1c(O)c3c(c(O)c1C2=O)C[C@@](O)(C(=O)CO)C[C@@H]3O[C@H]1C[C@H](N)[C@H](O)[C@H](C)O1 [DOXORUBICIN] | 1 µM | – | – | – | 1.2 µM | 2 µM | – | – | –

More lines, main results first:

Row | GI50 (K562) | Activity [1] | GI50 (HepG2) | GI50 (MCF7) | Structure (SMILES) | GI50 (L929) | CC50 (HeLa) | Activity (Neutrophil) | GI50 [2] | IC50 [3]
7 | 20.7 µM | – | – | – | COC1=CC(=O)C(OC)=C(/C=C2\[C@@H](C)CC[C@H]3C(C)(C)CCC[C@]23C)C1=O | 41.6 µM | 75.3 µM | – | – | –
8 | – | Active | – | – | C=C1CC[C@@H]2C(C)(C)CCC[C@@]2(C)[C@@H]1Cc1cc(O)ccc1O | – | – | Active | – | –
9 | – | Active | – | – | CC1=CC[C@@H]2C(C)(C)CCC[C@@]2(C)[C@@H]1CC1=CC(=O)C=CC1=O | – | – | Active | – | –
10 | 8.4 µM | Active | 6 µg/mL (≈ 16.7 µM) | 2.4 µg/mL (≈ 6.69 µM) | C=C1CC[C@@H]2C(C)(C)CCC[C@@]2(C)[C@@H]1CC1=C(O)C(=O)C=C(OC)C1=O (racemic) | 20.9 µM | 72.1 µM | – | 5.3 µg/mL (≈ 14.8 µM) | –
11 | 6.1 µM | – | – | – | COC1=CC(=O)C(O)=C(C[C@@]2(C)C3=C(CC[C@@H]2C)C(C)(C)CCC3)C1=O (racemic) | 14 µM | 62.3 µM | – | – | –
12 | 13.4 µM | Active | 3.6 µg/mL (≈ 10 µM) | 2.6 µg/mL (≈ 7.25 µM) | COC1=CC(=O)C(O)=C(/C=C2\[C@@H](C)CC[C@H]3C(C)(C)CCC[C@]23C)C1=O (racemic) | 27.1 µM | 75.1 µM | – | 3.1 µg/mL (≈ 8.65 µM) | –
13 | 26.6 µM | Active | – | – | COC1=CC(=O)C(=O)C(C[C@@]2(C)C3=C(CC[C@@H]2C)C(C)(C)CCC3)=C1OC (racemic) | 73.4 µM | 61.3 µM | – | – | –
14 | 21.1 µM | Active | – | – | COc1c(C[C@H]2C(C)=CC[C@H]3C(C)(C)CCC[C@]23C)cc2c(c1C=O)OCO2 (racemic) [PROTECTED SIPHONODICTYAL C] | 24 µM | 41.4 µM | – | – | –
15 | 6.2 µM | – | – | – | C=C1CC[C@H]2C(C)(C)CCC[C@]2(C)[C@H]1/C=C1\C=C2OCOC2=CC1=O (racemic) [SESQUITERPENE CYCLOHEXADIENONE] | 12.9 µM | 20.6 µM | – | – | –
